Measurements from ChEMBL document CHEMBL1142419, “Antimycobacterial activities of novel 2-(sub)-3-fluoro/nitro-5,12-dihydro-5-oxobenzothiazolo[3,2-a]quinoline-6-carboxylic acid” (Bioorg Med Chem, 2008).
Converted amounts (≈) assume the structure as drawn.

Tests used:
[1] = tested on: Mus musculus; assay: Phototoxicity in Swiss albino mouse assessed as ear thickness at 140 mg/kg, po after 24 hrs of irradiation; format: organism-based; set-up: dose 140 mg/kg, route oral; details: in vivo
Summary of the method: (§1)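 Female Swiss albino mice (about 2 months, 20–25 g), fasted at least 18 h, received a single oral gavage of 140 mg/kg. Groups: six per group; lomefloxacin HCl 140 mg/kg; vehicle 0.5% aqueous sodium carboxymethylcellulose at 10 ml/kg. Mice were UV-irradiated for 4 h (about 18 J/cm²). Both ears were scored for erythema, edema and ear thickness (left/right averaged) pre-dose, at end of irradiation, and at about 24, 48, 72 and 96 h. Ear thickness change from baseline was tested by Student's t-tests.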

[2] = tested on: Mycobacterium tuberculosis; assay: Antimycobacterial activity against Mycobacterium tuberculosis ATCC 35801 infected in CD1 mouse assessed as bacterial load in spleen at 50 mg/kg, ip after 10 days; format: functional; details: route intraperitoneal
Summary of the method: (§2)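 Six-week-old female CD-1 mice, six per group, infected intravenously via caudal vein with ~10⁷ viable M. tuberculosis ATCC 35801. Intraperitoneal dosing began 10 days after inoculation and ran 10 days. On day 35 post-infection, spleens and right lungs were removed and homogenized. Serial 10-fold dilutions were plated on 7H10 agar (37 °C, ambient air, 4 weeks). Log CFU compared against vehicle-treated controls.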

[3] = tested on: Mycolicibacterium smegmatis; assay: Antimycobacterial activity against Mycobacterium smegmatis MC2 by agar dilution method; format: functional
Summary of the method: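 Agar dilution on Middlebrook 7H11 agar supplemented with OADC, following an NCCLS-like procedure; MIC determined in duplicate against M. smegmatis ATCC 14468 (MC²).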

[4] = tested on: Mus musculus; assay: Phototoxicity in Swiss albino mouse assessed as erythema incidence at 140 mg/kg, po after 96 hrs of irradiation; format: organism-based; set-up: dose 140 mg/kg, route oral; details: in vivo; summary of the method: as §1
[5] = Inhibition of Mycobacterium smegmatis DNA gyrase supercoiling activity; set-up: species or system Mycolicibacterium smegmatis
[6] = tested on: Mycobacterium tuberculosis; assay: Antimycobacterial activity against Mycobacterium tuberculosis ATCC 35801 infected in CD1 mouse assessed as bacterial load in lung at 50 mg/kg, ip after 10 days; format: functional; details: route intraperitoneal; summary of the method: as §2
[7] = tested on: Mycobacterium tuberculosis; assay: Antimycobacterial activity against Mycobacterium tuberculosis H37Rv by agar dilution method; format: functional
Summary of the method: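 MIC by agar dilution on Middlebrook 7H11 agar supplemented with OADC, following an NCCLS-like procedure, run in duplicate. The MDR-TB clinical isolate was resistant to isoniazid, rifampicin, ethambutol and ofloxacin.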

[8] = tested on: Vero; assay: Cytotoxicity against african green monkey Vero cells after 72 hrs by MTT assay; format: cell-based; details: Chlorocebus sabaeus
Summary of the method: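 Vero mammalian cells were exposed to compounds for 72 h, with testing at 62.5 µg/ml. Viability was read as cellular conversion of MTT to formazan (non-radioactive cell proliferation kit), and IC50 was reported.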

[9] = tested on: Mus musculus; assay: Phototoxicity in Swiss albino mouse assessed as ear thickness at 140 mg/kg, po after 48 hrs of irradiation; format: organism-based; set-up: dose 140 mg/kg, route oral; details: in vivo; summary of the method: as §1
[10] = Selectivity index, ratio of IC50 for african green monkey Vero cells to MIC for Mycobacterium tuberculosis H37Rv; format: functional
Summary of the method: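 Vero cells were exposed for 72 h, with viability read by MTT conversion to formazan to give the IC50. The MIC against H37Rv was by duplicate agar dilution on OADC-supplemented Middlebrook 7H11 agar. Index = Vero IC50 / MIC.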

[11] = tested on: Mus musculus; assay: Phototoxicity in Swiss albino mouse assessed as ear thickness at 140 mg/kg, po after 96 hrs of irradiation; format: organism-based; set-up: dose 140 mg/kg, route oral; details: in vivo; summary of the method: as §1
[12] = tested on: Mus musculus; assay: (§3) Phototoxicity in Swiss albino mouse assessed as erythema incidence at 140 mg/kg, po after 48 hrs of irradiation; format: organism-based; set-up: dose 140 mg/kg, route oral; details: in vivo; summary of the method: as §1
[13] = tested on: Mus musculus; assay: Phototoxicity in Swiss albino mouse assessed as ear thickness at 140 mg/kg, po after 4 hrs of irradiation; format: organism-based; set-up: dose 140 mg/kg, route oral; details: in vivo; summary of the method: as §1
[14] = tested on: Mus musculus; assay: as §3; format: organism-based; set-up: dose 140 mg/kg, route oral; details: in vivo; summary of the method: as §1; remark: listed apart in the source
[15] = tested on: Mus musculus; assay: Phototoxicity in Swiss albino mouse assessed as erythema incidence at 140 mg/kg, po after 24 hrs of irradiation; format: organism-based; set-up: dose 140 mg/kg, route oral; details: in vivo; summary of the method: as §1
[16] = tested on: Mus musculus; assay: Phototoxicity in Swiss albino mouse assessed as ear thickness at 140 mg/kg, po after 72 hrs of irradiation; format: organism-based; set-up: dose 140 mg/kg, route oral; details: in vivo; summary of the method: as §1
[17] = tested on: Mycobacterium tuberculosis; assay: Antimycobacterial activity against Mycobacterium tuberculosis ATCC 35801 infected in CD1 mouse assessed as bacterial load in spleen at 25 mg/kg, ip after 10 days; format: functional; details: route intraperitoneal; summary of the method: as §2
[18] = tested on: Mycobacterium tuberculosis; assay: Antimycobacterial activity against Mycobacterium tuberculosis ATCC 35801 infected in CD1 mouse assessed as bacterial load in lung at 25 mg/kg, ip after 10 days; format: functional; details: route intraperitoneal; summary of the method: as §2

Row | SMILES | Activity [1] [mm] | Log10 cfu [2] | MIC [3] [µM] | Activity [4] | IC50 [5] [µg/mL] | Log10 cfu [6] | MIC [7] [µM] | IC50 [8] [µM] | Activity [9] [mm] | Selectivity index [10] | Activity [11] [mm] | Activity [12] | Activity [13] [mm] | Activity [14] | Activity [15] | Activity [16] [mm] | Log10 cfu [17] | Log10 cfu [18]
1 | CCN(CC)C(=O)C1CCCN(c2cc3c(cc2F)c(=O)c(C(=O)O)c2sc4ccccc4n23)C1 (stereo unspecified) | 0.29 | 5.9 | 3.15 (≈ 1.56 µg/mL) | Non-toxic | 40 (≈ 80.7 µM) | 5.21 | 0.18 (≈ 0.0892 µg/mL) | 126 | 0.29 | 1576 | 0.28 | Non-toxic | 0.29 | Non-toxic | Non-toxic | 0.3 | – | –
2 | COc1c(N2CCNC(C)C2)c(F)cc2c(=O)c(C(=O)O)cn(C3CC3)c12 (stereo unspecified) [GATIFLOXACIN] | – | 6.92 | 2.08 (≈ 0.781 µg/mL) | – | – | 6.02 | 1.04 (≈ 0.39 µg/mL) | > 155 | – | – | – | – | – | – | – | – | – | –
3 | NNC(=O)c1ccncc1 [ISONIAZID] | – | – | 45.6 (≈ 6.25 µg/mL) | – | – | – | 0.36 (≈ 0.0494 µg/mL) | > 456 | – | – | – | – | – | – | – | – | 4.71 | 5.86
